The results in this text go back to ChEMBL document CHEMBL1138476 (J Med Chem, 2009).

Series [1] is described as follows: Lipophilicity log P of the compound. The series is classed as physicochemical. The note with it: octanol/water.
Series [2] concerns Rattus norvegicus. The series is described as follows: Anxiolytic activity in rat assessed as decrease in latency to exit dark chamber at 10 mg/kg, po by defensive withdrawal test relative to untreated control. The arrangement: scale not given: the % may be the effect or the level left. Type of series: functional. Put shortly:
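Rat defensive withdrawal: latency to leave the dark chamber and explore the open field, maximum 900 s. Dosed orally in 0.25% Methocel 60 min before testing; n = 8 per dose, mean ± SEM. Analysed by Kruskal–Wallis followed by Mann–Whitney U against vehicle.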

Series [3] in a line: Aqueous solubility at pH 7. The series is classed as physicochemical. The note with it: aqueous medium.
Series [4] deals with Rattus norvegicus. The series is described as follows: Anxiolytic activity in rat assessed as increase in time spent on open arm at 18 mg/kg, po by elevated plus-maze test. The arrangement: dose 18 mg/kg. The series is classed as functional, organism-based. Summed up:
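Rat elevated plus maze: percent of test time spent in the open arms. Oral dosing in 0.25% Methocel 60 min before testing; n = 12 per dose, mean ± SEM. Analysed by ANOVA followed by Fisher's LSD comparisons against vehicle.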

The nature of series [5]: Solubility in dilute HCl at pH 2.3. The series is classed as physicochemical.
Series [6] in a line: Aqueous solubility at pH 7.4. Type of series: physicochemical. To be noted: aqueous medium. Put shortly:
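Solubility measured in water at pH 7.4.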

In series [7] the target is T1, Corticotropin-releasing factor receptor 1 (Rattus norvegicus, UniProt P35353).
T1 sequence (P35353 whole entry): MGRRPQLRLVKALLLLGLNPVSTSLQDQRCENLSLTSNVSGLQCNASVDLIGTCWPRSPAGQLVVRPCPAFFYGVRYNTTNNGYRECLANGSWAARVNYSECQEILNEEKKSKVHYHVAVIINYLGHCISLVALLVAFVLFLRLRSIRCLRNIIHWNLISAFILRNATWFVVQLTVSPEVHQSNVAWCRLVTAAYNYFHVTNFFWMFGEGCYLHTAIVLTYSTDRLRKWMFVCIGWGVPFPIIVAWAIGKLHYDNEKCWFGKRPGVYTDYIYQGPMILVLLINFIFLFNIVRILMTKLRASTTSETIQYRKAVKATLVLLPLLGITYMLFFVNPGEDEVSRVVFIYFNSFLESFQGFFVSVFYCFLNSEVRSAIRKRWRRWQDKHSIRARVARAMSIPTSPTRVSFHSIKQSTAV
The series is described as follows: Displacement of [125I]Tyro-rat/human CRF from CRF1 receptor in rat cortical membrane by gamma counting. The series is classed as cell membranes. Put shortly:
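Binding to CRF receptors in rat cortical homogenate.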
Background: In a radioligand displacement assay an active substance lowers the binding of a labelled ligand.

Series [8] is described as follows: AUC in Beagle dog at 1 mg/kg, po by cassette dosing. The arrangement: dose 1 mg/kg, route oral. Type of series: ADME, organism-based, Canis lupus familiaris. To be noted: plasma.
Series [9] is described as follows: Cmax in Beagle dog at 1 mg/kg, po by cassette dosing. The series is classed as ADME, organism-based, Canis lupus familiaris. The arrangement: dose 1 mg/kg, route oral. To be noted: in vivo.
Series [10] is described as follows: Half life in Beagle dog at 1 mg/kg, po by cassette dosing. Type of series: ADME, organism-based, Canis lupus familiaris. The arrangement: dose 1 mg/kg, route oral. The note with it: in vivo.
Series [11] is described as follows: Elimination half life in chimpanzee at 1 mg/kg, po. To be noted: in vivo, read-out: beta t1/2 (converted). Type of series: ADME, organism-based, Pan troglodytes. The arrangement: dose 1 mg/kg, route oral. Put shortly:
(§1)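 Two alert chimpanzees were given 1 mg/kg po as a 1 mg/mL suspension in 50:50 (v/v) 0.5% methylcellulose and Tang orange juice containing 1% Tween-80. EDTA blood was taken predose and at 2–96 h. Bioavailability was calculated against a 0.5 mg/kg iv dose given to one animal.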

Series [12] is described as follows: Clearance in chimpanzee at 0.5 mg/kg, iv. The series is classed as ADME, organism-based, Pan troglodytes. The arrangement: dose 0.5 mg/kg, route intravenous. The note with it: in vivo. Summed up: (§2)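 Chimpanzee PK. Oral: 1 mg/kg in two alert animals, given as a 1 mg/mL suspension in 50–50 (v/v) 0.5% methylcellulose/Tang orange juice with 1% Tween-80. IV: 0.5 mg/kg in one animal in 10% DMAC, 70% propylene glycol and deionized water, infused over 10 min (0.2 mL/kg). EDTA blood was taken predose and at 2–96 h; iv sampling added 6, 15 and 30 min.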

A short description of series [13]: Half life in Beagle dog by discrete dosing. The series is classed as ADME, organism-based, Canis lupus familiaris. The note with it: in vivo.
Series [14] has as its target T1, Corticotropin-releasing factor receptor 1. The series is described as follows: Agonist activity at CRF1 receptor in rat pituitary cells.
A short description of series [15]: Volume of distribution at steady state in chimpanzee at 0.5 mg/kg, iv. The series is classed as ADME, organism-based, Pan troglodytes. The arrangement: dose 0.5 mg/kg, route intravenous. To be noted: in vivo, read-out: Vdss. Put shortly:
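Single chimpanzee given 0.5 mg/kg iv over 10 min (0.2 mL/kg) in 10% DMAC, 70% propylene glycol and deionized water. EDTA blood taken predose, at 6, 15 and 30 min, and at 2 to 96 h.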

Series [16] in a line: Tmax in rat at 5 mg/kg, po. Type of series: ADME, organism-based. The arrangement: dose 5 mg/kg, route oral. To be noted: in vivo. Put shortly:
(§3)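 Rats (n = 3) dosed iv at 1 mg/kg in 10% DMAC, 70% propylene glycol and deionized water, and orally at 5 mg/kg in 0.5% methylcellulose.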

Series [17] can be described thus: Cmax in rat at 5 mg/kg, po. The series is classed as ADME, organism-based. The arrangement: dose 5 mg/kg, route oral. To be noted: in vivo. Put shortly:
(§4)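 Rats (n = 3) received 1 mg/kg iv in 10% DMAC, 70% propylene glycol and deionized water, or 5 mg/kg orally in 0.5% methylcellulose.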

A short description of series [18]: Oral bioavailability in rat at 5 mg/kg. Type of series: ADME, organism-based. To be noted: in vivo. Summed up:
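Rats (n = 3) were dosed at 1 mg/kg iv in 10% DMAC, 70% propylene glycol and deionized water, and at 5 mg/kg po in 0.5% methylcellulose.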

Series [19] in a line: Oral bioavailability in chimpanzee at 1 mg/kg. Type of series: ADME, organism-based, Pan troglodytes. To be noted: in vivo. Summed up: as §1
A short description of series [20]: Elimination half life in chimpanzee at 0.5 mg/kg, iv. The arrangement: dose 0.5 mg/kg, route intravenous. The series is classed as ADME, organism-based, Pan troglodytes. To be noted: in vivo, read-out: beta t1/2 (converted). Put shortly:
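One chimpanzee received 0.5 mg/kg iv over 10 min (0.2 mL/kg) in 10% DMAC, 70% propylene glycol and deionized water. Blood was drawn into EDTA predose and at 6, 15, 30 min and 2, 4, 6, 9, 12, 24, 36, 48, 72 and 96 h.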

Series [21] can be described thus: AUC (0 to infinity) in chimpanzee at 0.5 mg/kg, iv. Type of series: ADME, organism-based, Pan troglodytes. The arrangement: time infinity, dose 0.5 mg/kg, route intravenous. To be noted: plasma. Summed up:
as §2

The nature of series [22]: Volume of distribution at steady state in rat at 1 mg/kg, iv and 5 mg/kg, po. The series is classed as ADME, organism-based. The note with it: in vivo, read-out: Vdss. Put shortly:
as §3

Series [23] is described as follows: Clearance in rat at 1 mg/kg, iv and 5 mg/kg, po. Type of series: ADME, organism-based. The note with it: in vivo. Summed up:
as §4

A short description of series [24]: Cmax in chimpanzee at 1 mg/kg, po. The series is classed as ADME, organism-based, Pan troglodytes. The arrangement: dose 1 mg/kg, route oral. To be noted: in vivo. Put shortly: as §2
Series [25] can be described thus: AUC (0 to infinity) in chimpanzee at 1 mg/kg, po. The series is classed as ADME, organism-based, Pan troglodytes. The note with it: plasma. The arrangement: time infinity, dose 1 mg/kg, route oral. Put shortly: as §2

Each structure is given as a SMILES string. In brackets after ≈: the same amount, converted by molar mass. Activity calls are given as the source filed them. The rule behind the calls is not given here. Where only a bound is given, the exact number is not on record here.

Usually logP stands for a log measure of how a compound divides between an organic and an aqueous phase. Broadly, the solubility is how much of the substance goes into solution per volume. By IC50 is commonly meant the point on the concentration scale where inhibition reaches its midpoint. By AUC is commonly meant the area under the concentration-time curve, a measure of exposure. As a reminder, the Cmax is the peak of the concentration-time curve. Usually Tmax stands for the time at which the peak concentration occurs. What is called bioavailability is the share of a dose that reaches the circulation, judged against a reference dose that is usually intravenous. One may read the AUC(0-inf) as the area under the concentration-time curve extrapolated to infinity.

In series [1], `COCC(COC)Nc1nc(C)nc2c(-c3ccc(Cl)cc3Cl)c(C)nn12` returned a logP of 4.97. For the same molecule, the Activity in the series on Rattus norvegicus [2] is 72%. Moreover, the results for the solubility in [3], in series [5] and in [6] were below 1 µg/mL, 230 µg/mL (≈ 561 µM) and below 1 µg/mL, respectively. The result in the series with Rattus norvegicus [4] was Active.

The molecule `CCN(C)c1nc(C)nc2c(-c3ccc(OC)nc3C)c(C)nn12` displayed an IC50 in series [7] of 81.6 nM.

Take `CCCC(C)Nc1nc(C)nc2c(-c3ccc(OC)nc3C)c(C)nn12` (centres undefined): the AUC in series [8] was 0.955 µM·h. In series [9], this molecule gave a Cmax of 156 nM. For the same molecule, the IC50 in series [7] is 3.5 nM. Further, in series [10], the half-life is 11.8 h.

Regarding `CCCCC(C)Nc1nc(C)nc2c(-c3ccc(OC)nc3C)c(C)nn12` (centres undefined), the IC50 in series [7] is 5.1 nM.

In [7], `CCCN(CCC)c1nc(C)nc2c(-c3c(C)cc(N(C)C)nc3C)c(C)nn12` returned an IC50 of 14.9 nM.

In the case of `CCN(CC)c1nc(C)nc2c(-c3ccc(OC)nc3C)c(C)nn12`, the IC50 in series [7] turned out to be 12 nM.

The molecule `CCCN(CCC)c1nc(C)nc2c(-c3ccc(OC)nc3C)c(C)nn12` displayed an IC50 in series [7] of 5.7 nM.

Consider `COCCN(CCOC)c1nc(C)nc2c(-c3ccc(OC)cc3C)c(C)nn12.O=S(=O)(O)c1ccccc1`, for which the half-life in [11] was 16.5 h; in series [13] it was 27 h; in series [20], 20.2 h; in series [10], 10.1 h. Also, the clearance was 10.2 mL/min/kg in series [12] and 20 mL/min/kg in series [23]. In series [8], this molecule returned an AUC of 1.66 µM·h. Besides, in series [1], the logP came to 4.76. Moreover, in series [14], the IC50 is 72.9 nM. Further, the Vd in series [15] stood at 9.52 L/kg; in series [22], 14.6 L/kg. For the same molecule, the Tmax in [16] was 0.5 h. Further, the results for the Cmax in [9], in series [17] and in series [24] were 369 nM, 851 nM and 27 nM, respectively. Besides, the bioavailability is 51% in series [18] and 5.2% in [19]. Moreover, the solubility in series [5] was 2500 µg/mL; in series [6], below 1 µg/mL. The figures for the AUC(0-inf) in series [21] and in [25] were 2.04 µM·h and 0.212 µM·h, respectively.

`CC[C@H](C)Nc1nc(C)nc2c(-c3ccc(OC)nc3C)c(C)nn12` returned an AUC in [8] of 0.916 µM·h. Also, the peak level in series [9] (Cmax) was 168 nM. Also, the IC50 in series [7] came to 7 nM. In series [10], this molecule had a half-life of 7.9 h.

`CCC[C@H](C)Nc1nc(C)nc2c(-c3ccc(OC)nc3C)c(C)nn12` had an IC50 in [7] of 4.5 nM.

`CCC(CC)Nc1nc(C)nc2c(-c3c(C)cc(N(C)C)nc3C)c(C)nn12`: in series [7], the IC50 came to 25.6 nM.

For the molecule `COCCN(CCOC)c1nc(C)nc2c(-c3c(C)cc(N(C)C)nc3C)c(C)nn12`, the IC50 in [7] was found to be 133 nM.

As to `CCN(CC)c1nc(C)nc2c(-c3c(C)cc(N(C)C)nc3C)c(C)nn12`, the IC50 in [7] came to 58 nM.

In series [7], `CCN(CCOC)c1nc(C)nc2c(-c3ccc(OC)nc3C)c(C)nn12` returned an IC50 of 6.6 nM.

As for `CCCCN(CC)c1nc(C)nc2c1c(C)cn2-c1c(C)cc(C)cc1C.Cl`, the logP in series [1] was above 5. Also, the solubility in series [3] was below 1 µg/mL.

In series [7], `CCCCN(CC)c1nc(C)nc2c(-c3c(C)cc(N(C)C)nc3C)c(C)nn12` gave an IC50 of 32.8 nM.

The molecule `CCCCN(CCC)c1nc(C)nc2c(-c3c(C)cc(N(C)C)nc3C)c(C)nn12` had an IC50 in [7] of 12.8 nM.
